Source: PubChem BioAssay (Sanford-Burnham Center for Chemical Genomics)
Hits are enriched below; roughly 4.1% of the tested compounds scored in any of these assays.
Apaf1 inhib: blocks human Apaf-1 apoptosome activity; reconstituted apoptosome caspase-3 activity, DEVD-Rh110 fluorescence; inhibition, % at 20 µM; hit rate 0.71% among 330,000; active means inhibition of at least 40% at 20 µM
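Medium: Hepes buffer, pH 7.5 / System: biochemical Apaf-1 apoptosome reconstitution / Measured by: Rh110 fluorescence, excitation 480 nm, emission 540 nm / Times: compound with Apaf-1, dATP, procaspase-3 30 min, then 50 min reaction, room temperature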
CHOP UPR activ: activators of apoptotic arm of unfolded protein response (CHOP). CHO-CHOP luciferase reporter, UPR activation, luminescence; percent of tunicamycin response over DMSO baseline. activation, % at 10 µM. hit rate 0.34% among 330,000. AID 449763;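 active means at 10 µM dose, activation of 40% or more, normalized to positive control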
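Assay system: CHO cells with stable CHOP pathway luciferase reporter; Buffer or medium: F12 plus 10% serum; Times: 16-18 h cell attachment, then 6 h compound exposure, 37 °C; Signal: luciferase luminescence; Read-out basis: percent activation relative to tunicamycin control; Control set: tunicamycin high control, DMSO low control.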
UBC13 polyUb: blocks human UBC13 polyubiquitin chain formation; TR-FRET; inhibition, % at 20 µM; hit rate 0.47% among 330,000; AID 485273; in the data active means inhibition above about 45%, passing the limit was not always enough; inconclusive means no clear call, values can overlap the other calls
Target sequence (P61088 whole entry, looked up): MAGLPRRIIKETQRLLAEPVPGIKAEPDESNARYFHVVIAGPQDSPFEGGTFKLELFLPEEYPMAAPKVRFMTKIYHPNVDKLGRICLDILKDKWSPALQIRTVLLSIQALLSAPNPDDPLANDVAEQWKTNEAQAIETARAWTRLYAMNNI
XBP1 UPR activ: adaptive UPR (XBP1) activation | activation, % at 20 µM | CHO-XBP1 luciferase reporter, IRE1-XBP1 UPR activation, luminescence; percent of tunicamycin response, DMSO as zero | AID 463104 | hit rate 0.33% among 330,000;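 active means versus positive control, 20 µM dose yields 30% or more activation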
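incubation = overnight seeding at 37 °C, 6 h compound treatment at 37 °C | assay system = CHO-XBP1 cells stably carrying IRE1-XBP1-driven luciferase reporter | input = 1000 cells per well | detection = luciferase luminescence | dosing = single point, 20 µM final compound, 1% DMSO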
Mdm2 MdmX PPI: inhibitors of human Mdm2/MdmX interaction; AID 485346; O15151+Q00987; hit rate 3% among 330,000; inhibition, % at 8 µM; SaOS-2 split-luciferase Mdm2/MdmX complementation, luminescence;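 active means inhibition of at least 50% at 8 µM in the primary screen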
Casp3 UBC13 ctr: inhibits human caspase-3 in UBC13 counter-screen; shares compounds with UBC13 polyUb; Recombinant caspase-3, Caspase-Glo 3/7 luminescence, 60 min; inhibition, % at 20 µM; hit rate 4% among 1,400; AID 488856;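 active means mean inhibition across replicates above about 26%, limit read from the data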
Target sequence (P42574 whole entry, looked up): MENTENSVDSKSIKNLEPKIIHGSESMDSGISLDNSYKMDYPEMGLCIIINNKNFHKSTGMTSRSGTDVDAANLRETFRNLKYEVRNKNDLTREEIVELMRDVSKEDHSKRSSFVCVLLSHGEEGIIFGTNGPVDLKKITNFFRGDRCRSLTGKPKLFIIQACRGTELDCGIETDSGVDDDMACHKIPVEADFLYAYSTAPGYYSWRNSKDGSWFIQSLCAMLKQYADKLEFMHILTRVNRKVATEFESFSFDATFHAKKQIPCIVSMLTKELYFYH
UBC13 conf: confirmation of human UBC13 polyubiquitin inhibitors | shares compounds with UBC13 polyUb | UBC13 polyubiquitination, TR-FRET, biochemical | inhibition, % at 10 µM | hit rate 68% among 1,400; in the data active means inhibition above about 45%; inconclusive means no clear call, values can overlap the other calls
A number is an active result; n = inactive; u = inconclusive; x = no result shown.

SMILES | Apaf1 inhib | CHOP UPR activ | UBC13 polyUb | XBP1 UPR activ | Mdm2 MdmX PPI | Casp3 UBC13 ctr | UBC13 conf
CCOC(=O)c1ccc(NC(=O)c2nc[nH]c2C(=O)NCC(=O)OC(C)(C)C)cc1 | n | n | 52 | n | n | n | n
O=C(Cn1cccc1C(=O)c1ccccc1)NCCCN1CCOCC1 | n | n | n | n | n | x | x
CC(C)(C)NC(=O)NC(=O)CSc1ccc(S(=O)(=O)N2CCCCC2)cn1 | n | n | n | n | n | x | x
Cc1nn(CC(=O)NCCCN2CCN(Cc3ccccc3)CC2)c(=O)c2cc(-c3ccccc3)nn12 | n | n | n | n | n | x | x
O=S(=O)(Nc1nc2ccccc2[nH]1)c1ccc(Cl)cc1 | n | n | 52 | n | n | n | 49
COc1ccc(C(=O)N2CCN(c3ccccn3)CC2)cc1[N+](=O)[O-] | n | n | n | n | n | x | x
O=C(N/C(=C/c1ccc(Br)cc1)C(=O)N1CCCCC1)c1ccccc1F | n | n | n | n | n | x | x
Cc1ccc(C(=O)c2coc3ccc(O)c(CN4CCN(C)CC4)c23)cc1 | n | n | n | n | n | x | x
CCC1CCCCN1CCCNC(=O)C1CCN(c2ncnc3c2nc2n3CCCCC2)CC1 (stereo unspecified) | n | n | 53 | n | n | n | 63
CCOc1cc(N2CCOCC2)c(OCC)cc1NC(=O)COC(=O)CCc1c[nH]c2ccccc12 | n | n | n | n | n | x | x
CCOC(=O)c1c(CN2CCCCC2)oc2ccc(O)cc12 | n | n | 53 | n | n | n | 54
COc1cc(C(CCN2CCCC(C)C2)c2c(OC)cc(OC)c3c2OC(=O)CC3c2ccc(N(C)C)cc2)cc(OC)c1OC (stereo unspecified) | n | n | 45 | n | n | n | n
C#CCOCCOCCOCCNc1nc(N2CCN(C(=O)CCCCCCCCCCNC(=O)[C@@H](CCC(=O)O)n3cc(CCCCCN)nn3)CC2)nc(N2CCN(C(=O)CCCCCCCCCCNC(=O)[C@@H](CCC(=O)O)n3cc(CCCCCN)nn3)CC2)n1 | n | n | 45 | n | n | n | n
Cc1ccc(NC(=O)C2CCN(S(=O)(=O)c3ccc4c(c3)CCCC(=O)N4)CC2)cc1N(C)C | n | n | n | n | n | x | x
C#CCOCCOCCOCCNc1nc(N2CCN(C(=O)CCCCCCCCCCNC(=O)[C@H](CCCCN)n3cc(CCCC(=O)O)nn3)CC2)nc(N2CCN(C(=O)CCCCCCCCCCNC(=O)[C@H](CCCCN)n3cc(CCCC(=O)O)nn3)CC2)n1 | n | n | 45 | n | n | n | n
Cc1ccc2nc(N(CCCN(C)C)C(=O)c3ccc(S(=O)(=O)N(C)C)cc3)sc2c1 | n | n | n | n | n | x | x
O=C(NCCCN1CCN(c2ccc(F)cc2)CC1)C1CCCN(c2ncnc3c2nc2n3CCCCC2)C1 (stereo unspecified) | n | n | 83 | n | n | n | 107
COc1cc(/C=C2\SC(=S)N(CCC(=O)NC3CCCC3)C2=O)cc(OC)c1OC | n | n | n | n | n | x | x
NC(=O)c1nsc(C(=O)N(c2cccc(F)c2)C(C(=O)NC2CCCC2)c2ccco2)c1N (stereo unspecified) | n | n | 53 | n | n | n | n
CCCN(C(=O)Cc1ccc(S(=O)(=O)N2CCOCC2)s1)c1c(N)n(Cc2ccccc2)c(=O)[nH]c1=O | n | n | n | n | n | x | x
CCCCOc1ccc(C(=O)NNC(=O)c2cnccn2)cc1OC | n | n | 64 | n | n | n | n
C#CCOCCOCCOCCNc1nc(N2CCN(C(=O)CCCCCCCCCCNC(=O)[C@@H](CCSC)n3cc(CCO)nn3)CC2)nc(N2CCN(C(=O)CCCCCCCCCCNC(=O)[C@H]([C@@H](C)CC)n3cc(CCCCN=C(N)N)nn3)CC2)n1 | 64 | n | 125 | n | n | n | 124
COc1cccc2c1NC(C(=O)O)C1CC=CC21 (stereo unspecified) | n | n | 45 | n | n | n | 47
Cc1ccc2nc(N(CCCN(C)C)C(=O)c3sc4ccccc4c3Cl)sc2c1 | n | n | 49 | n | n | n | 64
CCOc1ccc(N(C(=O)c2snc(C(N)=O)c2N)C(C(=O)NC2CCCC2)C(C)C)cc1 (stereo unspecified) | n | n | 70 | n | n | n | 78
SMILES | Apaf1 inhib | CHOP UPR activ | UBC13 polyUb | XBP1 UPR activ | Mdm2 MdmX PPI | Casp3 UBC13 ctr | UBC13 conf
CS(=O)(=O)N1CCN(c2ccccc2NC(=O)c2cc3ccccc3o2)CC1 | n | n | n | n | n | x | x
O=C(COC(=O)c1c[nH]c(=O)[nH]c1=O)Nc1cccc([N+](=O)[O-])c1 | n | n | 66 | n | n | n | 76
COc1cccc(Cl)c1NC(=O)N1CCN(c2ccnc3cc(Cl)ccc23)CC1 | n | n | n | n | n | x | x
COC(=O)c1ccc(C(NC(=O)c2cccnc2)NC(=O)c2cccnc2)cc1 | n | n | n | n | n | x | x
COc1ccc(-n2c(C)cc(C(=O)CN3C(=O)c4ccccc4C3=O)c2C)cc1 | n | n | n | n | n | x | x
CSc1nc(N2CCOCC2)c2c(c1C#N)CCCCC2 | n | n | 53 | n | n | n | u
N#Cc1ccsc1NC(=O)C1CCN(C(=O)c2ccc(Cl)cc2)CC1 | n | n | 48 | n | n | n | 79
CCOC(=O)c1ccc(NC(=O)c2nc[nH]c2C(=O)NCCCCCNC(=O)OC(C)(C)C)cc1 | n | n | 45 | n | n | n | n
C#CCOCCOCCOCCNc1nc(N2CCN(C(=O)[C@H](CO)n3cc([C@@H](N)C(C)C)nn3)CC2)nc(N2CCN(C(=O)[C@H](CCC(=O)O)n3cc([C@@H](N)CCCCN)nn3)CC2)n1 | n | n | 45 | n | n | n | 47
COc1ccc(N(C(=O)c2snc(C(N)=O)c2N)C(C(=O)NC2CCCC2)c2ccco2)cc1 (stereo unspecified) | n | n | 82 | n | n | n | 90
CC(C)CC(C(=O)NC1CCCC1)N(Cc1ccc2c(c1)OCO2)C(=O)c1snc(C(N)=O)c1N (stereo unspecified) | n | n | 46 | n | n | n | n
COc1ccc(Nc2cc(Nc3ccc(OC)cc3)ncn2)cc1 | n | n | n | n | n | x | x
COc1ccc(C(=O)Nc2nc(-c3ccccn3)cs2)cc1S(=O)(=O)N1CCOCC1 | n | n | n | n | n | x | x
CN(C)CCCN(C(=O)C1COc2ccccc2O1)c1nc2cc3c(cc2s1)OCO3 (stereo unspecified) | n | n | n | n | n | x | x
COc1ccccc1NC(=O)COC(=O)c1cc(C)nc2ccccc12 | n | n | 48 | n | n | n | n
CC(=O)Nc1ccc(NCN2C(=O)[C@@H]3[C@H]4CC[C@H](C4)[C@@H]3C2=O)cc1 | n | n | n | n | n | x | x
C#CCOCCOCCOCCNc1nc(N2CCN(C(=O)[C@H](CCCCN)n3cc([C@@H](N)C(C)CC)nn3)CC2)nc(N2CCN(C(=O)[C@H](CCCCN)n3cc([C@@H](N)CC(C)C)nn3)CC2)n1 (stereo partly specified) | n | n | 105 | n | n | n | 112
Oc1ccc(Cl)cc1Nc1nc(NCC2CCCO2)c2ccccc2n1 (stereo unspecified) | n | n | 53 | n | n | n | 67
COc1ccc(-c2nnc(SCC(=O)Nc3cc(F)ccc3C)o2)cc1 | n | n | 47 | n | n | n | n
